Experimental data published in ChEMBL document CHEMBL4610084, “Antibacterial and ATP Synthesis Modulating Compounds from Salvia tingitana” (2020).
Converted amounts (≈) assume the structure as drawn.

Key:
Staphylococcus capitis = assay: Antibacterial activity against Methicillin-resistant Staphylococcus capitis MB71 after 24 hrs by microdilution assay; format: functional; settings: MB71, 24 h
How it was run: (§1)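 Broth microdilution MIC, run as in an earlier cited report. Strains are clinical isolates identified by standard methods and MALDI-TOF; E. faecalis MB19 and MB51 are Ligurian seawater isolates. Highest concentration tested was 128 μg/mL. MICs are given in μg/mL and μM, with oxacillin and vancomycin as reference antibiotics.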

Enterococcus faecium [1] = assay: Modulation of ATP synthase in Enterococcus faecium MB152 assessed as inhibition of ATP production at 5 times MIC after 2 hrs by BacTiter-Glo Assay
How it was run: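 Whole-cell ATP assay. VRE strain grown overnight in Mueller Hinton broth at 37 °C, diluted 1:10^6 in fresh broth and grown 2 h, then adjusted by OD600. Manool added at 5 × MIC. Samples taken at 0 and 2 h and mixed 1:1 with BacTiter-Glo for 5 min at room temperature. Luminescence converted via an ATP standard curve (1–0.001 pmol) to pmol/cfu. Broth serves as negative control. Three experiments in triplicate, Student's t test.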

Enterococcus faecium [2] = assay: Antibacterial activity against Enterococcus faecium MB3 after 24 hrs by microdilution assay; format: functional; settings: MB3, 24 h
How it was run: (§2)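 Broth microdilution MIC against clinical or seawater-isolated strains (identified by standard procedures and MALDI-TOF), with compound solutions and testing as in earlier work. MIC reported in μg/mL and μM.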

Enterococcus avium = assay: Antibacterial activity against Enterococcus avium MB119 after 24 hrs by microdilution assay; format: functional; settings: MB119, 24 h; how it was run: as §2
[3] = test system: Staphylococcus epidermidis; assay: Antibacterial activity against Methicillin-resistant Staphylococcus epidermidis MB169 after 24 hrs by microdilution assay; format: functional; settings: MB169, 24 h; how it was run: as §1
Bos taurus [4] = species: Bos taurus; assay: Modulation of ATP synthase in bovine rod outer segments assessed as inhibition of ATP production at 80 ug/ml in presence of Ap5A adenylate kinase inhibitor by luciferin/luciferase chemiluminescent method relative to control
How it was run: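 Bovine rod OS (5 μg) preincubated 5 min at 37 °C in Tris/HCl pH 7.4 with KCl, EGTA, MgCl2, 0.6 mM ouabain, 0.25 mM Ap5A, 5 mM KH2PO4, 20 mM succinate, 0.35 mM NADH and ampicillin. Synthesis started with 0.1 mM ADP and stopped with perchloric acid. ATP read by luciferin/luciferase luminescence. Samples at 80 μg/mL; 30 μM resveratrol as positive control. Triplicates, ANOVA/Bonferroni.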

Bos taurus [5] = species: Bos taurus; assay: Modulation of ATP synthase in bovine rod outer segments assessed as inhibition of ATP hydrolysis at 80 ug/ml in presence of Ap5A adenylate kinase inhibitor by pyruvate kinase/lactate dehydrogenase assay relative to control
Staphylococcus aureus [6] = assay: Antibacterial activity against Methicillin-resistant Staphylococcus aureus MB188 after 24 hrs by microdilution assay; format: functional; settings: MB188, 24 h; how it was run: as §1
Enterococcus faecalis [7] = assay: Antibacterial activity against Enterococcus faecalis MB76 after 24 hrs by microdilution assay; format: functional; settings: MB76, 24 h; how it was run: as §1
Enterococcus faecalis [8] = assay: Antibacterial activity against Vancomycin resistant Enterococcus faecalis MB1 after 24 hrs by microdilution assay; format: functional; settings: MB1, 24 h; how it was run: as §1
Enterococcus faecium [9] = assay: Antibacterial activity against Enterococcus faecium MB2 after 24 hrs by microdilution assay; format: functional; settings: MB2, 24 h; how it was run: as §2
Enterococcus durans = assay: Antibacterial activity against Enterococcus durans MB113 after 24 hrs by microdilution assay; format: functional; settings: MB113, 24 h; how it was run: as §2
[10] = test system: Staphylococcus haemolyticus; assay: Antibacterial activity against Methicillin-resistant Staphylococcus haemolyticus MB115 after 24 hrs by microdilution assay; format: functional; settings: MB115, 24 h; how it was run: as §1
[11] = test system: Staphylococcus epidermidis; assay: Antibacterial activity against Methicillin-resistant Staphylococcus epidermidis MB165 after 24 hrs by microdilution assay; format: functional; settings: MB165, 24 h; how it was run: as §1
Enterococcus faecium [12] = assay: Antibacterial activity against Enterococcus faecium MB152 after 24 hrs by microdilution assay; format: functional; settings: MB152, 24 h; how it was run: as §2
Staphylococcus simulans = assay: Antibacterial activity against Staphylococcus simulans MB94 after 24 hrs by microdilution assay; format: functional; settings: MB94, 24 h; how it was run: as §2
Enterococcus faecium [13] = assay: Bacteriostatic activity against Enterococcus faecium MB152 assessed as ratio of reduction in bacterial growth by measuring order of magnitude at 4 times MIC by time kill assay; format: functional
How it was run: (§3)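 Time-kill curves: viable cell counts of susceptible strains recorded with or without compound at 4 × MIC.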

Enterococcus faecalis [14] = assay: Bacteriostatic activity against Enterococcus faecalis MB1 assessed as ratio of reduction in bacterial growth at 4 times MIC by time kill assay; format: functional; how it was run: as §3
[15] = test system: Staphylococcus lugdunensis; assay: Antibacterial activity against Staphylococcus lugdunensis MB96 after 24 hrs by microdilution assay; format: functional; settings: MB96, 24 h; how it was run: as §2
Staphylococcus aureus [16] = assay: Antibacterial activity against Methicillin-resistant Staphylococcus aureus MB18 after 24 hrs by microdilution assay; format: functional; settings: MB18, 24 h; how it was run: as §1
Enterococcus gallinarum = assay: Antibacterial activity against Vancomycin resistant Enterococcus gallinarum MB111 after 24 hrs by microdilution assay; format: functional; settings: MB111, 24 h; how it was run: as §1
Staphylococcus warneri = assay: Antibacterial activity against Methicillin-resistant Staphylococcus warneri MB74 after 24 hrs by microdilution assay; format: functional; settings: MB74, 24 h; how it was run: as §1
Enterococcus faecalis [17] = assay: Antibacterial activity against Vancomycin resistant Enterococcus faecalis MB19 after 24 hrs by microdilution assay; format: functional; settings: MB19, 24 h; how it was run: as §1
[18] = test system: Staphylococcus saprophyticus; assay: Antibacterial activity against Staphylococcus saprophyticus MB41 after 24 hrs by microdilution assay; format: functional; settings: MB41, 24 h; how it was run: as §2
[19] = test system: Enterococcus casseliflavus; assay: Antibacterial activity against Vancomycin resistant Enterococcus casseliflavus MB159 after 24 hrs by microdilution assay; format: functional; settings: MB159, 24 h; how it was run: as §1
Staphylococcus hominis = assay: Antibacterial activity against Methicillin-resistant Staphylococcus hominis MB124 after 24 hrs by microdilution assay; format: functional; settings: MB124, 24 h; how it was run: as §1
Enterococcus faecalis [20] = assay: Antibacterial activity against Vancomycin resistant Enterococcus faecalis MB51 after 24 hrs by microdilution assay; format: functional; settings: MB51, 24 h; how it was run: as §1
Staphylococcus aureus [21] = assay: Bacteriostatic activity against Methicillin-resistant Staphylococcus aureus MB18 assessed as ratio of reduction in bacterial growth at 4 times MIC by time kill assay; format: functional
[22] = test system: Staphylococcus epidermidis; assay: Bacteriostatic activity against Staphylococcus epidermidis MB165 assessed as ratio of reduction in bacterial growth at 4 times MIC by time kill assay; format: functional; how it was run: as §3

Compound `C=C[C@@](C)(O)CC[C@H]1C(=C)CC[C@H]2C(C)(C)CCC[C@]12C` [MANOOL] has an MIC (Staphylococcus capitis) greater than 128 µg/mL, an inhibition (Enterococcus faecium [1]) of 30% and an MIC (Enterococcus faecium [2]) of 28 µM (≈ 8.13 µg/mL). The MIC (Enterococcus avium) was 28 µM (≈ 8.13 µg/mL), the MIC [3] was greater than 128 µg/mL and the inhibition (Bos taurus [4]) was 60%. For the same compound, the inhibition (Bos taurus [5]) was 92%, the MIC (Staphylococcus aureus [6]) was greater than 128 µg/mL and the MIC (Enterococcus faecalis [7]) was 110 µM (≈ 32 µg/mL). For the same compound, the MIC (Enterococcus faecalis [8]) was 55 µM (≈ 16 µg/mL), the MIC (Enterococcus faecium [9]) was 14 µM and the MIC (Enterococcus durans) was 55 µM. The MIC [10] was greater than 128 µg/mL, the MIC [11] was greater than 128 µg/mL and the MIC (Enterococcus faecium [12]) was 28 µM (≈ 8.13 µg/mL). The MIC (Staphylococcus simulans) was greater than 128 µg/mL, the Ratio (Enterococcus faecium [13]) was 1 - 2 and the Ratio (Enterococcus faecalis [14]) was 1 - 2. For the same compound, the MIC [15] was greater than 128 µg/mL, the MIC (Staphylococcus aureus [16]) was greater than 128 µg/mL and the MIC (Enterococcus gallinarum) was 14 µM (≈ 4.07 µg/mL). For the same compound, the MIC (Staphylococcus warneri) was greater than 128 µg/mL, the MIC (Enterococcus faecalis [17]) was 110 µM (≈ 32 µg/mL) and the MIC [18] was greater than 128 µg/mL. It also gave an MIC [19] of 55 µM (≈ 16 µg/mL), an MIC (Staphylococcus hominis) greater than 128 µg/mL and an MIC (Enterococcus faecalis [20]) of 55 µM (≈ 16 µg/mL).
`COC(=O)[C@]1(C)CCC[C@@]2(C)[C@H]1[C@@H](O)C[C@@](C)(O)[C@@H]2CC/C(C)=C/C[C@H]1OC(=O)C=C1C` was tested, and the MIC (Staphylococcus capitis) was 286 µM, the MIC (Enterococcus faecium [2]) was 286 µM (≈ 128 µg/mL) and the MIC (Enterococcus avium) was 143 µM (≈ 64.1 µg/mL). The MIC [3] was greater than 128 µg/mL, the inhibition (Bos taurus [4]) was 60% and the MIC (Staphylococcus aureus [6]) was greater than 128 µg/mL. The MIC (Enterococcus faecalis [7]) was 286 µM (≈ 128 µg/mL), the MIC (Enterococcus faecalis [8]) was 143 µM (≈ 64.1 µg/mL) and the MIC (Enterococcus faecium [9]) was 286 µM. The MIC (Enterococcus durans) was 286 µM, the MIC [10] was greater than 128 µg/mL and the MIC [11] was 286 µM. For the same compound, the MIC (Enterococcus faecium [12]) was 143 µM (≈ 64.1 µg/mL), the MIC (Staphylococcus simulans) was greater than 128 µg/mL and the Ratio (Enterococcus faecium [13]) was 1 - 2. The Ratio (Enterococcus faecalis [14]) was 1 - 2, the MIC [15] was greater than 128 µg/mL and the MIC (Staphylococcus aureus [16]) was 286 µM. It also gave an MIC (Enterococcus gallinarum) of 286 µM (≈ 128 µg/mL), an MIC (Staphylococcus warneri) of 286 µM and an MIC (Enterococcus faecalis [17]) of 286 µM (≈ 128 µg/mL). For the same compound, the MIC [18] was greater than 128 µg/mL, the MIC [19] was 143 µM (≈ 64.1 µg/mL) and the MIC (Staphylococcus hominis) was 286 µM. The MIC (Enterococcus faecalis [20]) was 143 µM (≈ 64.1 µg/mL).
`C=C[C@@](C)(O)CC[C@@H]1[C@@]2(C)CCCC(C)(C)[C@@H]2CC[C@@]1(C)O` was tested, and the MIC (Staphylococcus capitis) was 104 µM, the MIC (Enterococcus faecium [2]) was 104 µM (≈ 32.1 µg/mL) and the MIC (Enterococcus avium) was 207 µM (≈ 63.9 µg/mL). For the same compound, the MIC [3] was 207 µM, the inhibition (Bos taurus [4]) was 70% and the Ratio (Staphylococcus aureus [21]) was 1 - 2. For the same compound, the MIC (Staphylococcus aureus [6]) was 104 µM, the MIC (Enterococcus faecalis [7]) was 207 µM (≈ 63.9 µg/mL) and the MIC (Enterococcus faecalis [8]) was 104 µM (≈ 32.1 µg/mL). The MIC (Enterococcus faecium [9]) was 104 µM, the Ratio [22] was 1 - 2 and the MIC (Enterococcus durans) was 104 µM. The MIC [10] was 207 µM, the MIC [11] was 207 µM and the MIC (Enterococcus faecium [12]) was 207 µM (≈ 63.9 µg/mL). For the same compound, the MIC (Staphylococcus simulans) was 207 µM, the Ratio (Enterococcus faecium [13]) was 1 - 2 and the Ratio (Enterococcus faecalis [14]) was 1 - 2. For the same compound, the MIC [15] was 104 µM, the MIC (Staphylococcus aureus [16]) was 104 µM and the MIC (Enterococcus gallinarum) was 207 µM (≈ 63.9 µg/mL). For the same compound, the MIC (Staphylococcus warneri) was 104 µM, the MIC (Enterococcus faecalis [17]) was 104 µM (≈ 32.1 µg/mL) and the MIC [18] was 104 µM. The MIC [19] was 207 µM (≈ 63.9 µg/mL), the MIC (Staphylococcus hominis) was 104 µM and the MIC (Enterococcus faecalis [20]) was 207 µM (≈ 63.9 µg/mL).
With `CC1=CC(=O)O[C@@H]1C/C=C(\C)CC[C@@H]1[C@@]2(C)CCC[C@@]3(C)C(=O)O[C@@H](C[C@@]1(C)O)[C@H]23` the MIC (Staphylococcus capitis) was 154 µM, the MIC (Enterococcus faecium [2]) was 308 µM (≈ 128 µg/mL) and the MIC (Enterococcus avium) was 154 µM (≈ 64.1 µg/mL). The MIC [3] was greater than 128 µg/mL, the inhibition (Bos taurus [4]) was 79% and the MIC (Staphylococcus aureus [6]) was greater than 128 µg/mL. The MIC (Enterococcus faecalis [7]) was 308 µM (≈ 128 µg/mL), the MIC (Enterococcus faecalis [8]) was 154 µM (≈ 64.1 µg/mL) and the MIC (Enterococcus faecium [9]) was greater than 128 µg/mL. For the same compound, the MIC (Enterococcus durans) was greater than 128 µg/mL, the MIC [10] was greater than 128 µg/mL and the MIC [11] was 308 µM. The MIC (Enterococcus faecium [12]) was 308 µM (≈ 128 µg/mL), the MIC (Staphylococcus simulans) was greater than 128 µg/mL and the Ratio (Enterococcus faecium [13]) was 1 - 2. For the same compound, the Ratio (Enterococcus faecalis [14]) was 1 - 2, the MIC [15] was 308 µM and the MIC (Staphylococcus aureus [16]) was 308 µM. For the same compound, the MIC (Enterococcus gallinarum) was 154 µM (≈ 64.1 µg/mL), the MIC (Staphylococcus warneri) was 308 µM and the MIC (Enterococcus faecalis [17]) was 308 µM (≈ 128 µg/mL). It also gave an MIC [18] greater than 128 µg/mL, an MIC [19] of 308 µM (≈ 128 µg/mL) and an MIC (Staphylococcus hominis) greater than 128 µg/mL. For the same compound, the MIC (Enterococcus faecalis [20]) was 154 µM (≈ 64.1 µg/mL).
